# Assay outcomes (PubChem BioAssay)
# Compounds with a hit are over-represented: about 4.7% of the library has one in this group of screens.
# MT1-MMP act inh: blocks activation of human MT1-MMP; P50281; HT1080 RFP-PRO-GFP cells, GFP/RFP ratio fluorescence, overnight; percent of plate control window, DMSO zero; GFP/RFP ratio change, % at 20 µM; 360,000 tested, 0.061% active;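 active means GFP/RFP ratio change of at least 30% with cell ATP level not reduced by more than half and red fluorescence within 50% of control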
#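 Assay system: HT1080 RFP-PRO-GFP cells | Dosing: 20 µM single dose, 1% DMSO | Incubation: Cells overnight before dosing, compound overnight, 37 °C, 5% CO2 | Evaluation: GFP/RFP fluorescence ratio | Control set: DMSO-only wells and HT1080 RFP-L50D-GFP cell wells as references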
# SKN-1 block: blocks SKN-1 activity in C. elegans; 360,000 tested, 0.49% active; inhibition, % at 21.8 µM; C. elegans VP596 Pgst-4::GFP/RFP ratio, acrylamide-induced, 24 h;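 active means interference check ratio from 0.5 to 1.5 plus GFP to RFP signal ratio inhibition reaching or exceeding a fixed threshold, cut at about 30% in these data, passing the limit was not always enough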
# MPTP inh: inhibitors of mitochondrial permeability transition pore; isolated mouse mitochondria, Ca2+ swelling absorbance, 30 min; inhibition, % at 10 µM; 360,000 tested, 1.4% active; AID 602449;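 active means inhibition of 50% or more, scaled per plate between neutral and stimulator controls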
# ADAM17 inh: inhibitors of human ADAM17; P78536; recombinant ADAM17, EDANS/DABCYL FRET peptide cleavage; inhibition, % at 6.95 µM; 370,000 tested, 0.83% active; AID 720648;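 active means inhibition above the mean of compounds lying between control limits plus 3 SD, set per campaign, cut at about 8.5% in these data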
# NR3A LBD binder: NR3A (human) ligand-binding domain modulation; NR3A LBD differential scanning fluorimetry, Tm shift; 0% = protein alone, 100% = glycine-bound protein; Tm shift relative to glycine control, % at 25 µM; 340,000 tested, 2.5% active; AID 1259313;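 active means melting temperature shift of at least 10% of the positive control shift, at one fixed dose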
# ADAM10 inh: inhibits human ADAM10 | inhibition, % at 7 µM | 370,000 tested, 0.62% active | recombinant ADAM10, EDANS/DABCYL FRET peptide cleavage, 3 h | AID 720582 | O14672;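 active means inhibition above a per-campaign cutoff equal to the mean of compounds falling between control-based bounds plus 3 SD, cut at about 20% in these data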
# Target sequence (O14672 214-748 limits assumed): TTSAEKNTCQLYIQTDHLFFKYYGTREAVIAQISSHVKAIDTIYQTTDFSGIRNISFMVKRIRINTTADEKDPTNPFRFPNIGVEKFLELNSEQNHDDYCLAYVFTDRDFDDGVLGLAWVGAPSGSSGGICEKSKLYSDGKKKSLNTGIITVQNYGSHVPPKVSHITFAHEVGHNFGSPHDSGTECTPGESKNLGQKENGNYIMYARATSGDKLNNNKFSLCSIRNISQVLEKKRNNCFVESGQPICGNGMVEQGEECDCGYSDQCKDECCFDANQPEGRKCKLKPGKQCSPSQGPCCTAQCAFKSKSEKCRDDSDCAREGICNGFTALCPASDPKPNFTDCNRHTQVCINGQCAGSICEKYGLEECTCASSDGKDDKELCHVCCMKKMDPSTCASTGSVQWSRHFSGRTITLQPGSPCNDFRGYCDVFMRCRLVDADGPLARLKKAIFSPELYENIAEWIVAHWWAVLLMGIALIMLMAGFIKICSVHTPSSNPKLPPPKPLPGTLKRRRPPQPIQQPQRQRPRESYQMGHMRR
# Numbers stand for hits; - = inactive; . = not tested or not shown.
SMILES,MT1-MMP act inh,SKN-1 block,MPTP inh,ADAM17 inh,NR3A LBD binder,ADAM10 inh
O=c1oc([C@@H](O)c2ccccc2)cc2ccccc12,-,-,-,-,10,-
O=C(O)C1CCC(=O)N1C1CCCC1 (stereo not drawn),-,-,-,-,-,-
COc1ccc(NC(=O)c2cc3ccc4c5ccccc5[nH]c4c3cc2O)cc1,-,-,-,-,230,-
COc1ccc(CNS(=O)(=O)CCNCCc2ccccc2)cc1,-,-,-,-,-,-
COc1cc(OC)c(-n2cc(-c3ccc(OC)c(OC)c3)[nH]c2=S)cc1Cl,-,-,-,-,-,-
O=c1[nH]c2cc(Cl)c(Br)cc2o1,-,35.4,-,-,-,-
COc1ccc(C2C(C(=O)N3CC(C)CC(C)C3)c3ccccc3C(=O)N2C)cc1 (stereo not drawn),-,-,-,-,-,-
CCN(CC)CCN1C(=O)C(=O)/C(=C(/O)c2cnn(-c3ccccc3)c2C)C1c1ccc(C)o1 (stereo not drawn),-,46,-,-,-,-
CCOC(=O)C(Oc1ccc2c(-c3ccccc3)cc(=O)oc2c1)c1ccccc1 (stereo not drawn),-,-,-,-,10.6,-
CC(=O)NC(=S)Nc1cccc([N+](=O)[O-])c1,-,-,-,-,-,-
COC(=O)[C@]12C[C@H](CC(=O)NCc3ccc(C)o3)C(=O)N(Cc3cccc4ccccc34)C1=C[C@H](C1CCCC1)O[C@@H]2C,.,.,.,-,.,-
Cc1cccc(N(Cc2ccc(Cl)cc2)S(C)(=O)=O)c1,-,-,-,-,-,-
CC(C)(C)NC(=O)CN(C(=O)CCN1CCCc2ccccc21)C(C)(C)C,-,40,-,-,-,-
Cc1ccc(O)c(-c2cc(-c3cccc(F)c3)n[nH]2)c1,-,37,-,-,12,-
COc1ccc(/C=C/C(=O)Nc2cc(C(F)(F)F)ccc2Cl)cc1,-,-,-,-,15,-
Cc1ccc(S(=O)(=O)Nc2ccc(-c3nc4ccc(C)cc4s3)cc2)cc1,-,-,-,-,16.0,-
C=CC[C@@H](Cc1ccc(F)cc1)C(=O)OC[C@H]1CCCN1C(=O)[C@@H](CC=C)CC(=O)N[C@H](CO)Cc1ccccc1,-,-,-,-,-,-
S=c1[nH]nc(-c2ccccc2)n1/N=C/c1cccc(Br)c1,-,-,-,-,-,-
CCCC(=O)Nc1nc2ccc(OCC)cc2s1,-,-,-,-,-,-
NCCCCCc1cn([C@@H](CCC(=O)O)C(=O)NCCCCCCCCCCC(=O)N2CCNCC2)nn1,-,-,-,-,-,-
Cc1cccc(NC(=O)CCS(=O)(=O)c2ccccc2)n1,-,-,-,-,-,-
O=C(O)c1ccc(C2CCCCC2)cn1,-,-,-,-,-,-
O=C(Nc1ccc(N2CCOCC2)c(Cl)c1)c1cccc(F)c1,-,-,-,-,12.2,-
O=C(N/N=C/c1c[nH]c2ccccc12)c1cc(-c2ccc3ccccc3c2)n[nH]1,-,-,-,-,40.6,-
O=C(N/N=C/c1ccc(O)cc1)NC12CC3CC(CC(C3)C1)C2,-,-,-,-,10,-
SMILES,MT1-MMP act inh,SKN-1 block,MPTP inh,ADAM17 inh,NR3A LBD binder,ADAM10 inh
COc1ccc(-c2cc(=O)c3c(OC)c(OC)c(OC)c(OC)c3o2)cc1OC,-,-,-,-,-,-
Cc1cc(C)cc(OC[C@@H](O)CN2CCC(C(O)(c3ccccc3)c3ccccc3)CC2)c1,.,.,.,-,.,-
Cc1ccc(NC(=O)/C=C/c2cccc(C(F)(F)F)c2)cc1,-,-,-,-,25,-
O=C(CCC(=O)c1ccc(F)cc1)Nc1cccc(C(F)(F)F)c1,-,-,-,-,-,-
O=C(NC1CCN(c2ncccn2)CC1)c1c(F)cccc1F,-,-,-,-,-,-
CC(C)(C)c1ccc(OCC(=O)N2CCN(C=O)CC2)cc1,-,-,-,-,18,-
Nc1ccc(C23CC4CC(CC(CO)(C4)C2)C3)cc1,-,-,-,-,-,-
Cc1ccc(N(CC(=O)Nc2ccccc2C(=O)N2CCOCC2)S(C)(=O)=O)cc1,-,-,-,-,13.1,-
O=C1Nc2ccccc2C1(c1ccccc1)c1ccccc1,-,-,-,-,-,-
CCOc1ccc(-c2nn(-c3ccccc3)cc2/C=C(\C#N)S(=O)(=O)c2ccccc2)cc1C,-,41,-,-,-,-
COc1ccc(Nc2nc(C)c(C(C)=O)s2)cc1,-,-,-,-,.,-
O=C(Nc1ccc(Cl)c(Cl)c1)OCc1cnc(Cl)s1,.,-,-,-,12,-
CN(C)CCCN1c2ccccc2Sc2ccccc21,-,-,.,-,-,-
COc1ccc(C(C)=O)cc1CN1C(=O)C(C)ON=C1c1cccc(C(F)(F)F)c1 (stereo not drawn),-,35.1,-,-,.,-
Cc1cccc(C(=O)N2CCCC(N3CCN(c4cccc(Cl)c4)CC3)C2)n1 (stereo not drawn),-,-,-,-,13,-
CCOc1ccc(Br)cc1S(=O)(=O)Nc1ccc(C(=O)Nc2ccc(C)cc2)cc1,-,-,-,-,18,-
N#CC1=C(N)N(c2ccc(F)cc2)C2=C(C1c1ccc(O)cc1)S(=O)(=O)CC2 (stereo not drawn),-,35,-,-,-,-
O=C(CNC(=O)c1ccccc1)OC(C(=O)c1ccccc1)c1ccccc1 (stereo not drawn),-,-,-,-,-,-
COc1ccc(-c2oc3ccccc3c2C(=O)OCc2ccccc2OC)cc1,-,-,-,-,17,-
COc1cc(NC(=O)c2cc(C3CC3)on2)c(OC)cc1Cl,-,-,-,-,14,-
CCC(=O)NC(=S)Nc1ccc(NC(=O)c2ccc(C)c([N+](=O)[O-])c2)cc1,-,-,-,-,34,-
O=C(N/N=C/c1ccc(O)c(Br)c1)c1cc2c(ccc3ccccc32)o1,-,-,-,-,35.3,-
N/C(=N\OC(=O)c1cccs1)c1ccc(Cl)cc1,-,52.2,-,-,-,-
COCCNC(=S)Nc1ccc(Cl)c(Cl)c1,-,-,-,-,-,-
O=C(CNc1ccc(F)cc1Cl)Nc1cccc(S(=O)(=O)N2CCCCC2)c1,-,-,-,-,13,-
SMILES,MT1-MMP act inh,SKN-1 block,MPTP inh,ADAM17 inh,NR3A LBD binder,ADAM10 inh
CCCCC(=O)Nc1nn(CCC)c2nc3ccccc3cc12,-,-,-,-,-,-
C=CCC[C@H](Cc1ccc(F)cc1)C(=O)OC[C@H](Cc1c[nH]c2ccccc12)NC(=O)[C@@H](CC=C)CC(=O)N[C@@H](CO)Cc1ccccc1,-,-,-,-,-,-
CCOC(=O)c1c(C)n(-c2ccc(C)cc2)c2c(C(C(C)=O)C(=O)O)c(Br)c(O)c(O)c12 (stereo not drawn),-,-,-,-,20,-
CCCCN(C)C(=O)c1nc2ccccn2c1CN1CCN(C(=O)c2cccs2)CC1,-,-,-,-,-,-
O=C(CSc1nc2ccccc2s1)Nc1ccc2c(c1)OCO2,-,-,-,-,14.2,-
O=C(O)c1cc(NN=Nc2cccc([N+](=O)[O-])c2)cc([N+](=O)[O-])c1,-,-,-,-,-,-
